Here are results for one compound from ChEMBL document CHEMBL5661969, “Preclinical evaluation of a potent novel DNA-dependent protein kinase inhibitor NU7441” (Cancer Res, 2006).

A short description of data set [1]: Ratio of drug level in tumor to plasma of human SW620 cell xenografted athymic nude CD1 mouse at 10 mg/kg, ip measured after 240 mins by HPLC analysis. Format: ADME, organism-based. The note with it: tumor and plasma. The procedure, abridged: (§1)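 Female CD-1 nu/nu mice bearing s.c. flank SW620 tumours (1×10^7 cells, ~650 mm³ at 10–14 days) given 10 mg/kg i.p. Tissues snap frozen, homogenised 1:3 in PBS. Acetonitrile precipitation, C18 HPLC with acetate pH 5/acetonitrile 75:25 mobile phase, UV 329 nm; tissue levels by method of addition. Tissue/plasma ratio, mean of three mice per time.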
On the technique in general: Xenograft models place foreign cells or tissue in a host animal.

Data set [2] is described as follows: In vivo inhibition of DNA-PK in human SW620 cells xenografted athymic nude CD1 mouse assessed as potentiation of etoposide phosphate-induced antitumor activity by measuring tumor growth delay at 10 mg/kg, ip administered 5 times daily for 5 days (reference value: 2.7 day). It is filed as functional, SW-620. The note with it: time 5 day. The procedure, abridged: (§2)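 CD-1 nude mice carry palpable s.c. SW620 xenografts (~5×5 mm, 8-10 days), five per group. Treated i.p. daily for 5 days with saline, agent in 40% PEG 400/saline, etoposide phosphate 11.35 mg/kg (equal to 10 mg/kg etoposide), or both, agent given immediately before etoposide phosphate. Read-outs are median relative tumour volume, time to 4× volume (growth delay) and body weight.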

Data set [3] is described as follows: Inhibition of DNA-PK in Chinese hamster DNA-PK proficient V3-YAC cells assessed as potentiation of ionizing radiation-induced cytotoxicity by measuring radiation LD90 at 0.5 umol/L preincubated for 1 hr followed by gamma-irradiation and measured after 16 hrs by crystal violet staining based assay. The arrangement: species or system Cricetulus griseus. As to conditions: dose 0.5 µmol/L; time 17 hrs; condition cancer. The procedure, abridged: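 Clonogenic assay in V3/V3-YAC cells. Cells were then reseeded in drug-free medium, and crystal violet colonies were counted after 10–14 days. LD90 is the radiation dose killing 90%. DMR90 is LD90 without inhibitor divided by LD90 with inhibitor.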

Data set [4] is described as follows: Ratio of drug level in kidney to plasma of human SW620 cell xenografted athymic nude CD1 mouse at 10 mg/kg, ip measured after 240 mins by HPLC analysis. It is filed as ADME, organism-based. The procedure, abridged:
as §1

Data set [5] has as its system SW-620. Nature of the data set: Cell cycle arrest in human SW620 cells assessed as increase in G1-phase cell population at 1 umol/L measured after 16 hrs by propidium iodide staining based flow cytometry relative to control. As to conditions: sw-620, 16 h, 1 µM. (In general: Flow cytometry measures light scatter and fluorescence of single cells or particles in a stream.)

Data set [6] in a line: Toxicity in human SW620 cell xenografted athymic nude CD1 mouse assessed as maximum body weight loss at 10 mg/kg, ip administered 5 times daily for 5 days relative to control. Format: organism-based, SW-620. As to conditions: in vivo, 120 h, time 5 day. The procedure, abridged:
as §2

Data set [7] in a line: Growth inhibition of human SW620 cells at 1 umol/L measured after 5 days by crystal violet staining based assay relative to control. It is filed as toxicity, cell-based, SW-620. The note with it: dose 1 µmol/L, time 5 day, read-out: GI. The gist of the method: (§3)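 LoVo and SW620 cells in 96-well plates under 5-day continuous exposure to agent, and growth measured relative to control.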

Data set [8] can be described thus: Ratio of drug level in spleen to plasma of human SW620 cell xenografted athymic nude CD1 mouse at 10 mg/kg, ip measured after 240 mins by HPLC analysis. It is filed as ADME, organism-based. The procedure, abridged: as §1
Data set [9] in a line: Ratio of drug level in kidney to plasma of human SW620 cell xenografted athymic nude CD1 mouse at 10 mg/kg, ip measured after 90 mins by HPLC analysis. Format: ADME, organism-based. The gist of the method: as §1
Data set [10] can be described thus: AUCinfinity in BALB/c mouse at 5 mg/kg, iv by HPLC analysis. Format: ADME, organism-based. As to conditions: in vivo. The gist of the method: (§4)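 Female BALB/c mice dosed 5 mg/kg i.v. in 10% DMSO/10% cyclodextrin in saline, or 10 mg/kg i.p. or orally at 1 mg/mL in 40% PEG400/saline. Plasma taken at 5, 10, 15, 30, 60, 90, 120, 180, 240 and 360 min, three mice per time. Acetonitrile precipitation, C18 HPLC with UV detection at 329 nm against a plasma standard curve. Parameters derived from mean concentrations.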

Data set [11] in a line: Growth inhibition of human LoVo cells at 1 umol/L measured after 5 days by crystal violet staining based assay relative to control. Format: toxicity, cell-based. As to conditions: dose 1 µmol/L, time 5 day, read-out: GI. The procedure, abridged: as §3
Data set [12] has as its target DNA-dependent protein kinase catalytic subunit (Homo sapiens, UniProt P78527). Nature of the data set: Inhibition of human HeLa cell nuclear extract purified DNA-PK using p53 peptide as substrate by ELISA. Background: In an ELISA, binding on a coated surface is turned into a signal by an enzyme label.
Data set [13] in a line: Cmax in BALB/c mouse at 5 mg/kg, iv by HPLC analysis. Format: ADME, organism-based. The note with it: in vivo. The gist of the method: as §4
The nature of data set [14]: Ratio of drug level in brain to plasma of human SW620 cell xenografted athymic nude CD1 mouse at 10 mg/kg, ip measured after 15 mins by HPLC analysis. As to conditions: brain and plasma, read-out: BPR. Format: ADME, organism-based. The gist of the method: as §1
Data set [15] is described as follows: Cytotoxicity against Chinese hamster DNA-PK deficient V3 cells assessed as cell survival at 0.5 umol/L measured after 16 hrs by crystal violet staining based assay relative to control. It is filed as toxicity, Cricetulus griseus. As to conditions: dose 0.5 µmol/L, read-out: Activity. The gist of the method: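 Exponentially growing cells exposed 16 h to agent (0.5 or 1.0 μmol/L), with or without etoposide or doxorubicin, at 0.5% DMSO final; controls get DMSO alone. Cells are then trypsinized, reseeded at 100–100,000 per dish in drug-free medium and grown 10–14 days. Colonies stained with crystal violet and counted automatically.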

A short description of data set [16]: In vivo inhibition of DNA-PK in human SW620 cells xenografted athymic nude CD1 mouse assessed as potentiation of etoposide phosphate-induced antitumor activity at 10 mg/kg, ip administered 5 times daily for 5 days relative to control. As to conditions: time 5 day. It is filed as functional, SW-620. The procedure, abridged:
as §2

Data set [17] is described as follows: Ratio of drug level in kidney to plasma of human SW620 cell xenografted athymic nude CD1 mouse at 10 mg/kg, ip measured after 15 mins by HPLC analysis. As to conditions: kidney and plasma. It is filed as ADME, organism-based. The procedure, abridged: as §1
The nature of data set [18]: Drug level in tumor of human SW620 cell xenografted athymic nude CD1 mouse at 10 mg/kg, ip measured after 4 hrs by HPLC analysis. The note with it: read-out: Drug uptake. Format: ADME, organism-based, Neoplasm, SW-620. The procedure, abridged: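 CD1 nu/nu female mice carry s.c. SW620 flank tumours (1×10^7 cells), used at ~650 mm³. Single 10 mg/kg i.p. dose, tumour excised and snap frozen at time points up to 240 min, then homogenized 1:3 in PBS. HPLC-UV at 329 nm; tissue levels by the method of addition. Three mice per time point.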

The nature of data set [19]: Clearance in BALB/c mouse at 5 mg/kg, iv by HPLC analysis. It is filed as ADME, organism-based. The note with it: in vivo. The gist of the method: as §4
The nature of data set [20]: Ratio of drug level in liver to plasma of human SW620 cell xenografted athymic nude CD1 mouse at 10 mg/kg, ip measured after 15 mins by HPLC analysis. It is filed as ADME, organism-based. The gist of the method: as §1
A short description of data set [21]: Ratio of drug level in brain to plasma of human SW620 cell xenografted athymic nude CD1 mouse at 10 mg/kg, ip measured after 60 mins by HPLC analysis. Format: ADME, organism-based. As to conditions: brain and plasma, read-out: BPR. The gist of the method: as §1
Data set [22] is described as follows: Ratio of drug level in tumor to plasma of human SW620 cell xenografted athymic nude CD1 mouse at 10 mg/kg, ip measured after 30 mins by HPLC analysis. It is filed as ADME, organism-based. As to conditions: tumor and plasma. The procedure, abridged:
as §1

A short description of data set [23]: Tmax in BALB/c mouse at 10 mg/kg, po by HPLC analysis. Format: ADME, organism-based. The note with it: in vivo. The gist of the method:
as §4

Data set [24] is described as follows: Ratio of drug level in spleen to plasma of human SW620 cell xenografted athymic nude CD1 mouse at 10 mg/kg, ip measured after 90 mins by HPLC analysis. It is filed as ADME, organism-based. The procedure, abridged:
as §1

Chain of DNA-dependent protein kinase catalytic subunit (P78527 whole entry): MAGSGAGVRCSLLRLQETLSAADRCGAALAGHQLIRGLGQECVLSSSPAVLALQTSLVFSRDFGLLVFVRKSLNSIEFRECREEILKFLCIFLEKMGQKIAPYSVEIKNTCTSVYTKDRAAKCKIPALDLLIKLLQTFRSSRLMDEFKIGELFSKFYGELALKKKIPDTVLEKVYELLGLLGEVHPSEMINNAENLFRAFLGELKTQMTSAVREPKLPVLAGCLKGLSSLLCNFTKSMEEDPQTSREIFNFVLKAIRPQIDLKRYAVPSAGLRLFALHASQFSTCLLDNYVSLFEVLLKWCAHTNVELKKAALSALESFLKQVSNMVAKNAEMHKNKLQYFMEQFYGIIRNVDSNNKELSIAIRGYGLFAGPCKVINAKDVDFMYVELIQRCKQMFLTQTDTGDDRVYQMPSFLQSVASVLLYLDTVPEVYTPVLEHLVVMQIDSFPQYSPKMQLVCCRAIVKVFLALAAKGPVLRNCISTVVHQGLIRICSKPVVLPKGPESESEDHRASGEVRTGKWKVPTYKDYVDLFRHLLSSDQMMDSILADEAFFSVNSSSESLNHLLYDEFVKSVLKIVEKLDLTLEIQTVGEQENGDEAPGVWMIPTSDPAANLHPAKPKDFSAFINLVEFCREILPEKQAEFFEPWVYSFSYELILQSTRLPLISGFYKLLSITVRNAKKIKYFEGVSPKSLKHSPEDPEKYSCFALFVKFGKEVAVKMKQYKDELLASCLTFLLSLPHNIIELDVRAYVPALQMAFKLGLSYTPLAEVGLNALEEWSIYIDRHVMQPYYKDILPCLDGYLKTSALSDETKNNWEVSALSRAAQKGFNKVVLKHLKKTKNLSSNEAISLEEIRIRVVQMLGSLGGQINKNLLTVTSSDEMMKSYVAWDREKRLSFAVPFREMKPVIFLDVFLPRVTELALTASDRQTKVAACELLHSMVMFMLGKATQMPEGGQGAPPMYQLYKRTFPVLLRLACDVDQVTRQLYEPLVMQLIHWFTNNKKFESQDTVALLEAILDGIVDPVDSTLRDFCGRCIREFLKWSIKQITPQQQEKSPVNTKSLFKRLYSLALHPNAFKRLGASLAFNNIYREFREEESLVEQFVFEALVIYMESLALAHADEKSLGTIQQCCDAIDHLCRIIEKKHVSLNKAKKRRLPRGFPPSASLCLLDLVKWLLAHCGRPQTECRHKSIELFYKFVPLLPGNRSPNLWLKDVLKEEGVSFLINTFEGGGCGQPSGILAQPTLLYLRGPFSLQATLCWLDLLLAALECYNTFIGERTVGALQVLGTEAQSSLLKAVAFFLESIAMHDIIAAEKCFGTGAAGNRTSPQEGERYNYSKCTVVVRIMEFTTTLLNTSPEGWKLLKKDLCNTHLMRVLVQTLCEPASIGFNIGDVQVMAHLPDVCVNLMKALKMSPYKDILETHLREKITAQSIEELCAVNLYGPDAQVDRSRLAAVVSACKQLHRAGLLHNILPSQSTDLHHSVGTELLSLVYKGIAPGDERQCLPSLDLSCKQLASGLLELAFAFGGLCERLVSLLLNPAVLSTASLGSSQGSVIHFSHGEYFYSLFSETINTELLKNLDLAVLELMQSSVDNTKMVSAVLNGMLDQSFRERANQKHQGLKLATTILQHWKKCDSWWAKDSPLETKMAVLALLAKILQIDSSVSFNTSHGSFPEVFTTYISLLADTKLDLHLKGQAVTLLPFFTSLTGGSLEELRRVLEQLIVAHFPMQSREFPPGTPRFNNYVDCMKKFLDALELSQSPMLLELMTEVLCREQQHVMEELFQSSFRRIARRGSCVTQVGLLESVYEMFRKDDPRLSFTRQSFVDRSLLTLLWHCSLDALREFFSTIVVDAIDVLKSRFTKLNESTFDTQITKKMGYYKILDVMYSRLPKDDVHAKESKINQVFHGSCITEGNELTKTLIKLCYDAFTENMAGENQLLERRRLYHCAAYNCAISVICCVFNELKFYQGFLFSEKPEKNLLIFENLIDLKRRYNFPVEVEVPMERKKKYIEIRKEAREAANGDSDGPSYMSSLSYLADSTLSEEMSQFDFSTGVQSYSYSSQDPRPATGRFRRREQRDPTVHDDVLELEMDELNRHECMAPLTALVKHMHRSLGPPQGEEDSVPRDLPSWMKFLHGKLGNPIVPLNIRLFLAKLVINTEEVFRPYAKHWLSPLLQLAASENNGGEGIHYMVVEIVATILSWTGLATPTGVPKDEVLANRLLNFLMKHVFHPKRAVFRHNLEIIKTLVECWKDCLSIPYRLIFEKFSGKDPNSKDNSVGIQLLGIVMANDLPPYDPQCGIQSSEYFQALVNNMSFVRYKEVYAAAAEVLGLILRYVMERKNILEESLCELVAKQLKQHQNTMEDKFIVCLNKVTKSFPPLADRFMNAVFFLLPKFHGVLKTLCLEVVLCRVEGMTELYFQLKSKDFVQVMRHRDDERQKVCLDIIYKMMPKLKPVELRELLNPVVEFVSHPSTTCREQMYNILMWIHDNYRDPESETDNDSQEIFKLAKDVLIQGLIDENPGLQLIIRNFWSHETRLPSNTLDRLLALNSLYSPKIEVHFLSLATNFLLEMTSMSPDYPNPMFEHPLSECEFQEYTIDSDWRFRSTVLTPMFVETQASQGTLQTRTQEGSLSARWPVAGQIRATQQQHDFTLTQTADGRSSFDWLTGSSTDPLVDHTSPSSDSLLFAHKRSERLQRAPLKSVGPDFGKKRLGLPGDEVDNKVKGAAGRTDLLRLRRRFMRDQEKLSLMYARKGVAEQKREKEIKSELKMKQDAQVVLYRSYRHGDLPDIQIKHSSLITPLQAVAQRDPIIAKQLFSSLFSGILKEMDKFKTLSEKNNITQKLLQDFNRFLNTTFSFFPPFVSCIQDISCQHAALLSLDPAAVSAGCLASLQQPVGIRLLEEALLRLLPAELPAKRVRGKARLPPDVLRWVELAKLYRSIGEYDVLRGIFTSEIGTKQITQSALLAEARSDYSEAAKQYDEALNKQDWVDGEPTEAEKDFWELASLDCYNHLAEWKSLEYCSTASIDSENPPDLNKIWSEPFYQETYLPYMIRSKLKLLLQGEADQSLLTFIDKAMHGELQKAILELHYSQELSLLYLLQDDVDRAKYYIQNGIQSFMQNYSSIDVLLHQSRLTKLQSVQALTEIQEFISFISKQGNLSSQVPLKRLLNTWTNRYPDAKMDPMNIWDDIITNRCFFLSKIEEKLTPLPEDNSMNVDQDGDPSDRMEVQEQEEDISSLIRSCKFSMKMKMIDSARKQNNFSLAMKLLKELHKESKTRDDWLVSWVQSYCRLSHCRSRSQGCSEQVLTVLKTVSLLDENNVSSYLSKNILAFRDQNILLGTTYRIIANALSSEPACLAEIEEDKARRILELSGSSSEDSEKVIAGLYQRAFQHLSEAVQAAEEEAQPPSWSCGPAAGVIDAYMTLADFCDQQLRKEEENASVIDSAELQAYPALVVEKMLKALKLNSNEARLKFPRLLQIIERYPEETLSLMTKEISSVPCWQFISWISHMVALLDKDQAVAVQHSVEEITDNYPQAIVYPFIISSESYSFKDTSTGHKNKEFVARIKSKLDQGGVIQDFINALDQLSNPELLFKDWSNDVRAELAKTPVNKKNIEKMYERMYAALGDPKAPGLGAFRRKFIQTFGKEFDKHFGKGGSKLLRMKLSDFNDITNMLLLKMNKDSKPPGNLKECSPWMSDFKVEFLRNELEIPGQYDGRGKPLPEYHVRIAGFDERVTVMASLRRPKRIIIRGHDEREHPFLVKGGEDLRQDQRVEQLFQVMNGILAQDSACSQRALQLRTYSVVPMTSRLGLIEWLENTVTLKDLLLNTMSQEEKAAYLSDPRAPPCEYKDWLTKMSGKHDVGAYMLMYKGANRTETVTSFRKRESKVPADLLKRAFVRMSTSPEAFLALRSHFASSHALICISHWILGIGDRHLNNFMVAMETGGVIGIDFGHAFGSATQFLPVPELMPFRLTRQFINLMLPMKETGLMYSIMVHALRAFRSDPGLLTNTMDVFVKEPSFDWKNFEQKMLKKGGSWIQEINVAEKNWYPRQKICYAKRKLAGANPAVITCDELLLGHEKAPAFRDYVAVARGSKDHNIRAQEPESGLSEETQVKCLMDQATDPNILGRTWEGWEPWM

For orientation: AUC(0-inf) means total exposure, with the tail of the curve extrapolated. A lower AUC(0-inf) goes with less exposure. In general, IC50 refers to the concentration needed to halve the response being measured. Low values mean greater potency in that assay, high ones weaker potency in that assay. As usually defined, the Cmax is the highest concentration seen after dosing. As usually defined, the clearance is the rate of elimination divided by the concentration. A high value points to a high capacity for elimination. The term Tmax denotes the time from dosing to the highest level. Take `O=c1cc(N2CCOCC2)oc2c(-c3cccc4c3sc3ccccc34)cccc12`: the Kp at 4 h was determined as 4.6 in data set [1], 1 in data set [4] and 19 in [8]. In [2], the Time stood at 5.4 days. Also, the LD90 in data set [3] stood at 2.8 Gy. The Activity in data set [5] is on record as 15%; in data set [6] it was 12%. In addition, the inhibition at 120 h, 1 µM in [7] came out at 8%; in data set [11], 78%. Moreover, the Kp at 1.5 h came out at 14 in data set [9] and 8.7 in data set [24]. In addition, in data set [10], the AUC(0-inf) was 1300 ng·h/mL. In [12], this compound yielded a 50% inhibitory concentration (IC50) of 14 nM. Also, the Cmax in data set [13] turned out to be 1600 ng/mL. Moreover, the Kp at 0.25 h in data set [14] worked out at 1.1; in data set [17], 4.2; in data set [20], 6.4. Further, the viability at 16 h, 0.5 µM in data set [15] came out at 94%. In addition, the Efficacy in [16] was found to be 100%. Moreover, the concentration at 4 h in [18] amounted to 500 nM. This compound also had a clearance in [19] of 65 mL/min/kg. The Kp at 1 h in [21] worked out at 3.2. In data set [22], the Kp at 0.5 h was 1.4. In addition, the Tmax in [23] is 30 min.
